Results published in ChEMBL document CHEMBL3808349, “Antineoplastic Agents. 585. Isolation of Bridelia ferruginea Anticancer Podophyllotoxins and Synthesis of 4-Aza-podophyllotoxin Structural Modifications” (2016).
Values after ≈ are worked out from the molar mass of the structure shown.

What was measured:
Type in all cases: functional
[1] = test system: NCI-H460; experiment: Growth inhibition of human NCI-H460 cells measured after 48 hrs by sulforhodamine B assay; conditions: NCI-H460, 48 h
How it was run: (§1)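 Cells were seeded in RPMI1640 with 5% fetal bovine serum and incubated 24 h before serial dilutions of sample were added. After 48 h exposure, cells were fixed with trichloroacetic acid and stained with sulforhodamine B, and optical density was read by plate reader.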

[2] = Growth inhibition of human KM20L2 cells measured after 48 hrs by sulforhodamine B assay; conditions: KM-20L2, 48 h; how it was run: as §1
[3] = Growth inhibition of human SF268 cells measured after 48 hrs by sulforhodamine B assay; conditions: SF-268, 48 h; how it was run: as §1
[4] = Growth inhibition of human BxPC3 cells measured after 48 hrs by sulforhodamine B assay; conditions: BXPC-3, 48 h; how it was run: as §1
[5] = Growth inhibition of human DU145 cells measured after 48 hrs by sulforhodamine B assay; conditions: DU-145, 48 h; how it was run: as §1
[6] = test system: P388; experiment: Growth inhibition of mouse P388 cells measured after 48 hrs by sulforhodamine B assay; conditions: P388, 48 h, read-out: ED50 (the source's name)
[7] = test system: MCF7; experiment: Growth inhibition of human MCF7 cells measured after 48 hrs by sulforhodamine B assay; conditions: MCF7, 48 h; how it was run: as §1

| Compound | GI50 [1] [µg/mL] | GI50 [2] [µg/mL] | GI50 [3] [µg/mL] | GI50 [4] [µg/mL] | GI50 [5] [µg/mL] | EC50 [6] [µg/mL] | GI50 [7] [µg/mL] |
| --- | --- | --- | --- | --- | --- | --- | --- |
| COc1cc(-c2c3c(nc4cc5c(cc24)OCO5)COC3=O)cc(OC)c1OC | 2.8 (≈ 7.08 µM) | 2.1 (≈ 5.31 µM) | 2.4 (≈ 6.07 µM) | 4.1 (≈ 10.4 µM) | 2.4 (≈ 6.07 µM) | 3.6 (≈ 9.11 µM) | 3.4 (≈ 8.6 µM) |
| COc1cc(C2C3=C(COC3=O)N(CCO)c3cc4c(cc32)OCO4)cc(OC)c1OC (stereo not drawn) | 0.58 (≈ 1.31 µM) | 0.52 (≈ 1.18 µM) | 0.41 (≈ 0.929 µM) | 0.6 (≈ 1.36 µM) | 1.3 (≈ 2.94 µM) | 2 (≈ 4.53 µM) | 0.37 (≈ 0.838 µM) |
| COc1cc(C2C3=C(COC3=O)N(C3CCCC3)c3cc4c(cc32)OCO4)cc(OC)c1O (stereo not drawn) | 0.33 (≈ 0.731 µM) | 2.1 (≈ 4.65 µM) | 0.39 (≈ 0.864 µM) | 0.53 (≈ 1.17 µM) | 0.41 (≈ 0.908 µM) | – | 0.32 (≈ 0.709 µM) |
| COc1cc(C2C3=C(COC3=O)Nc3cc(OC)c(OC)c(OC)c32)cc(Br)c1OC (stereo not drawn) | 0.35 (≈ 0.711 µM) | – | 0.11 (≈ 0.223 µM) | 0.56 (≈ 1.14 µM) | 0.42 (≈ 0.853 µM) | 0.11 (≈ 0.223 µM) | 0.12 (≈ 0.244 µM) |
| COc1cc(C2C3=C(COC3=O)N(CCN3CCOCC3)c3cc4c(cc32)OCO4)cc(OC)c1OC (stereo not drawn) | 3 (≈ 5.88 µM) | 2.5 (≈ 4.9 µM) | 2.6 (≈ 5.09 µM) | 3.5 (≈ 6.86 µM) | 2 (≈ 3.92 µM) | 2.6 (≈ 5.09 µM) | 0.89 (≈ 1.74 µM) |
| COc1cc(C2C3=C(COC3=O)N(CCCn3ccnc3)c3cc4c(cc32)OCO4)cc(OC)c1OC (stereo not drawn) | 3 (≈ 5.93 µM) | 2.2 (≈ 4.35 µM) | 2.5 (≈ 4.95 µM) | 2.9 (≈ 5.74 µM) | 2.1 (≈ 4.15 µM) | 2 (≈ 3.96 µM) | 0.64 (≈ 1.27 µM) |
| COc1cc(C2C3=C(COC3=O)N(CCN3CCCCC3)c3cc4c(cc32)OCO4)cc(OC)c1OC (stereo not drawn) | > 10 | > 10 | > 10 | 4.4 (≈ 8.65 µM) | > 10 | 1.7 (≈ 3.34 µM) | > 10 |
| COc1cc(C2C3=C(COC3=O)N(C)c3cc4c(cc32)OCO4)cc(OC)c1OC (stereo not drawn) | 0.032 (≈ 0.0778 µM) | 0.032 (≈ 0.0778 µM) | 0.029 (≈ 0.0705 µM) | 0.049 (≈ 0.119 µM) | 0.026 (≈ 0.0632 µM) | 0.027 (≈ 0.0656 µM) | 0.034 (≈ 0.0826 µM) |
| COc1cc(C2C3=C(COC3=O)Nc3cc4c(cc32)OCO4)cc(OC)c1O (stereo not drawn) | 0.027 (≈ 0.0704 µM) | 0.032 (≈ 0.0835 µM) | 0.026 (≈ 0.0678 µM) | 0.028 (≈ 0.073 µM) | 0.033 (≈ 0.0861 µM) | 0.028 (≈ 0.073 µM) | 0.025 (≈ 0.0652 µM) |
| COc1cc(C2C3=C(COC3=O)N(CCN(C)C)c3cc4c(cc32)OCO4)cc(OC)c1OC (stereo not drawn) | 1 (≈ 2.13 µM) | 0.51 (≈ 1.09 µM) | 0.46 (≈ 0.982 µM) | 0.43 (≈ 0.918 µM) | 2.5 (≈ 5.34 µM) | 0.18 (≈ 0.384 µM) | 0.29 (≈ 0.619 µM) |
| COc1cc(C2C3=C(COC3=O)N(CCc3ccc(F)cc3)c3cc4c(cc32)OCO4)cc(OC)c1O (stereo not drawn) | 0.36 (≈ 0.712 µM) | – | 0.48 (≈ 0.95 µM) | 1.4 (≈ 2.77 µM) | 0.38 (≈ 0.752 µM) | 0.21 (≈ 0.415 µM) | 0.34 (≈ 0.673 µM) |
| COc1cc(C2C3=C(COC3=O)N(Cc3ccc(F)cc3)c3cc4c(cc32)OCO4)cc(OC)c1OC (stereo not drawn) | 0.031 (≈ 0.0613 µM) | 0.033 (≈ 0.0653 µM) | 0.03 (≈ 0.0593 µM) | 0.046 (≈ 0.091 µM) | 0.047 (≈ 0.093 µM) | 1.9 (≈ 3.76 µM) | 0.037 (≈ 0.0732 µM) |
| COc1cc(C2C3=C(COC3=O)N(Cc3ccco3)c3cc4c(cc32)OCO4)cc(OC)c1O (stereo not drawn) | 0.24 (≈ 0.518 µM) | – | 0.061 (≈ 0.132 µM) | 1 (≈ 2.16 µM) | 0.39 (≈ 0.842 µM) | 0.89 (≈ 1.92 µM) | 0.054 (≈ 0.117 µM) |
| COc1cc(C2C3=C(COC3=O)N(C3CCCC3)c3cc4c(cc32)OCO4)cc(OC)c1OC (stereo not drawn) | 0.16 (≈ 0.344 µM) | 0.12 (≈ 0.258 µM) | 0.062 (≈ 0.133 µM) | 0.083 (≈ 0.178 µM) | 0.27 (≈ 0.58 µM) | – | 0.045 (≈ 0.0967 µM) |
| COc1cc(C2C3=C(COC3=O)N(CCc3ccc([N+](=O)[O-])cc3)c3cc4c(cc32)OCO4)cc(OC)c1OC (stereo not drawn) | 0.3 (≈ 0.549 µM) | 0.26 (≈ 0.476 µM) | 0.2 (≈ 0.366 µM) | 0.39 (≈ 0.714 µM) | 0.3 (≈ 0.549 µM) | – | 0.08 (≈ 0.146 µM) |
| COc1cc(C2C3=C(COC3=O)N(CCc3ccc(Cl)cc3)c3cc4c(cc32)OCO4)cc(OC)c1OC (stereo not drawn) | 0.3 (≈ 0.56 µM) | 0.37 (≈ 0.69 µM) | 0.35 (≈ 0.653 µM) | 0.54 (≈ 1.01 µM) | 0.31 (≈ 0.578 µM) | 2.6 (≈ 4.85 µM) | 0.34 (≈ 0.634 µM) |
| O=C1OCC2=C1C(c1cccc3c1OCO3)c1cc3c(cc1N2)OCO3 (stereo not drawn) | 0.021 (≈ 0.0598 µM) | – | 0.0089 (≈ 0.0253 µM) | 0.065 (≈ 0.185 µM) | 0.041 (≈ 0.117 µM) | 0.17 (≈ 0.484 µM) | 0.0039 (≈ 0.0111 µM) |
| COc1cc(C2C3=C(COC3=O)N(CCc3ccccn3)c3cc4c(cc32)OCO4)cc(OC)c1OC (stereo not drawn) | 0.34 (≈ 0.677 µM) | 0.29 (≈ 0.577 µM) | 0.33 (≈ 0.657 µM) | 0.38 (≈ 0.756 µM) | 0.42 (≈ 0.836 µM) | 2.5 (≈ 4.97 µM) | 0.32 (≈ 0.637 µM) |
| COc1cc(C2C3=C(COC3=O)N(CCCO)c3cc4c(cc32)OCO4)cc(OC)c1OC (stereo not drawn) | 0.33 (≈ 0.725 µM) | 0.38 (≈ 0.834 µM) | 0.36 (≈ 0.79 µM) | 0.48 (≈ 1.05 µM) | 0.49 (≈ 1.08 µM) | 0.28 (≈ 0.615 µM) | 0.34 (≈ 0.746 µM) |
| COc1cc(C2C3=C(COC3=O)N(CCc3ccc(F)cc3)c3cc4c(cc32)OCO4)cc(OC)c1OC (stereo not drawn) | 2.3 (≈ 4.43 µM) | 2.4 (≈ 4.62 µM) | 0.52 (≈ 1 µM) | 0.9 (≈ 1.73 µM) | 2.5 (≈ 4.81 µM) | 3.3 (≈ 6.35 µM) | 0.42 (≈ 0.808 µM) |
| COc1ccc(C2C3=C(COC3=O)Nc3cc(OC)c(OC)c(OC)c32)cc1O (stereo not drawn) | 10.1 (≈ 25.3 µM) | – | 7.3 (≈ 18.3 µM) | 6.5 (≈ 16.3 µM) | > 10 | 0.78 (≈ 1.95 µM) | 7 (≈ 17.5 µM) |
| COc1cc(C2C3=C(COC3=O)Nc3cc(OC)c(OC)c(OC)c32)cc(OC)c1OC (stereo not drawn) | 3.6 (≈ 8.12 µM) | – | 3.6 (≈ 8.12 µM) | 5.6 (≈ 12.6 µM) | 3.3 (≈ 7.44 µM) | 1.3 (≈ 2.93 µM) | 1.7 (≈ 3.83 µM) |
| COc1cc(C2C3=C(COC3=O)N(C3CCC3)c3cc4c(cc32)OCO4)cc(OC)c1OC (stereo not drawn) | 0.028 (≈ 0.062 µM) | 0.032 (≈ 0.0709 µM) | 0.026 (≈ 0.0576 µM) | 0.04 (≈ 0.0886 µM) | 0.047 (≈ 0.104 µM) | 0.24 (≈ 0.532 µM) | 0.026 (≈ 0.0576 µM) |
| COc1cc(C2C3=C(COC3=O)N(C3CCCCC3)c3cc4c(cc32)OCO4)cc(OC)c1OC (stereo not drawn) | 0.27 (≈ 0.563 µM) | 0.24 (≈ 0.5 µM) | 0.066 (≈ 0.138 µM) | 0.17 (≈ 0.355 µM) | 0.27 (≈ 0.563 µM) | 3.4 (≈ 7.09 µM) | 0.052 (≈ 0.108 µM) |
| COc1cc(C2C3=C(COC3=O)Nc3cc4c(cc32)OCO4)cc(OC)c1OC (stereo not drawn) | – | – | – | – | – | 0.0018 (≈ 0.00453 µM) | – |
| COc1cc([C@@H]2c3cc4c(c(O[C@@H]5O[C@H](CO)[C@@H](O)[C@H](O)[C@H]5O)c3C[C@H]3COC(=O)[C@@H]32)OCO4)cc(OC)c1OC | 0.28 (≈ 0.486 µM) | > 1 | 0.27 (≈ 0.468 µM) | > 1 | > 1 | 0.21 (≈ 0.364 µM) | 0.85 (≈ 1.47 µM) |
| COc1cc([C@@H]2c3cc4c(c(O)c3C[C@H]3COC(=O)[C@@H]32)OCO4)cc(OC)c1OC [BETA-PELTATIN A] | 0.00077 (≈ 0.00186 µM) | 0.0076 (≈ 0.0183 µM) | 0.0004 (≈ 0.000965 µM) | 0.0012 (≈ 0.0029 µM) | 0.0021 (≈ 0.00507 µM) | 0.0031 (≈ 0.00748 µM) | 0.00055 (≈ 0.00133 µM) |
| COc1cc([C@@H]2c3cc4c(cc3C[C@H]3COC(=O)[C@@H]32)OCO4)cc(OC)c1OC [DESOXYPODOPHYLLOTOXIN] | 0.0018 (≈ 0.00452 µM) | 0.0014 (≈ 0.00351 µM) | 0.00056 (≈ 0.00141 µM) | 0.00044 (≈ 0.0011 µM) | 0.0017 (≈ 0.00427 µM) | 0.029 (≈ 0.0728 µM) | 0.0027 (≈ 0.00678 µM) |
| COc1cc([C@H]2c3cc4c(cc3C[C@H]3COC(=O)[C@H]32)OCO4)cc(OC)c1OC [ISOPICRODEOXYPODOPHYLLOTOXIN] | – | – | – | – | – | < 0.1 | – |
| COc1cc([C@@H]2c3cc4c(cc3[C@H](O)[C@H]3COC(=O)[C@H]23)OCO4)cc(OC)c1OC [PODOFILOX] | – | – | – | – | – | 0.0043 (≈ 0.0104 µM) | – |
